Source: PubChem (several laboratories)
Most compounds without a hit are left out; they make up all but 0.91% or so of the library.
Pf gamet viab: late stage P. falciparum gametocyte viability inhibitors, primary screen, ATP luminescence, HTS | P. falciparum stage V gametocytes, 24 h | inhibition, % at 10.9 µM | 0.065% of 150,000 active | AID 743093, 2013;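 active = inhibition above the mean plus 3 SD of compounds within the control limits, set per campaign, cut at about 38% in these data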;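 also: 0% = DMSO wells and 100% = medium only without gametocytes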
L929 necroptosis: inhibitors of zVAD-triggered necroptosis, primary screen, L929 cells. L929 zVAD necroptosis rescue, ATP luminescence, 24 h; with zVAD 60 µM. viability rescue, % at 10 µM. 0.38% of 220,000 active;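 active = activation, scaled between plate controls, above about 75%, limit read from the data; inactive = activation under that limit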;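 also: 0% = zVAD with DMSO and 100% = DMSO alone without zVAD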
Arbovirus inh: antivirals against arbovirus infection, primary screen, cell-based, full library, 10K replicate subset; arbovirus infection cell-based antiviral screen; inhibition, % at 10 µM; 0.37% of 200,000 active; in the data active = inhibition above about 30%
TNF necrop inh: inhibitors of TNF-alpha triggered necroptosis, primary screen, cell-based, Jurkat FADD-/-, single concentration | Jurkat FADD-/- TNF necroptosis rescue, ATP luminescence, 24 h; 0 = TNF only, 100 = no-TNF cells | 0.068% of 220,000 active | activation (protection from cell death), % at 10 µM;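 active = activation, meaning protection from cell death, of at least 50% relative to plate controls; inactive = activation below 50%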;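 also: necroptosis triggered by 40 ng/mL TNF-alpha added together with compound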
Hep lipid drop: inhibitors of hepatocyte lipid droplet formation, primary screen, imaging, high-throughput imaging, BODIPY stain. AML12 mouse hepatocytes, oleate lipid droplets. AID 1656, 2009. inhibition, % at 6.5 µM. 0.4% of 240,000 active;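 active = lipid droplet intensity inhibited by at least 50%, with more than 500 cells counted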
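Assay system: AML12 mouse liver cells | Compound dosing: One dose, 6.5 µM compound | Read-out basis: Droplet intensity reduction, % inhibition | Measured by: Fluorescence imaging, 20x objective, two fields per well | Schedule: Overnight treatment with compound plus oleate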
zVAD death conf: inhibitors of zVAD-triggered necroptosis in L929, confirmation, L929 cells, duplicate runs | shares compounds with L929 necroptosis | L929 zVAD-induced necroptosis rescue, ATP luminescence, 24 h | activation (protection from necroptosis), % at 10 µM | 16% of 760 active | AID 463117, 2010;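 active = mean protection from necroptosis of at least 50% over duplicate tests; inactive = mean protection below 50%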;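 also: 0% = cells with zVAD alone and 100% = vehicle cells without zVAD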
Starred values were filed as active, the others as inactive.

For O=C(Nc1ccc(NC(=O)c2ccccc2O)cc1)Nc1ccc(F)cc1F the results were Pf gamet viab 8, L929 necroptosis 78*, TNF necrop inh 10, Hep lipid drop -4 and zVAD death conf 33.
Screening COc1cc(NC(=O)c2cccnc2Sc2ccc(Cl)cc2)cc(OC)c1OC returned Pf gamet viab -11, L929 necroptosis 77*, Arbovirus inh -4, TNF necrop inh 4, Hep lipid drop -2 and zVAD death conf 42.
N#CCOc1ccc2oc(-c3ccco3)cc(=O)c2c1 was read as L929 necroptosis 76*, Arbovirus inh 3, TNF necrop inh -2, Hep lipid drop 39 and zVAD death conf 1.
CCCN(CCC)CCCNC(=O)c1cc2c(=O)n(C)c3ccccc3c2n1C was read as L929 necroptosis 79*, Arbovirus inh 0, TNF necrop inh 3 and zVAD death conf 36.
`O=C(O)CCCC(=O)Nc1cccc(C(=O)Nc2ccccc2C(=O)O)c1` gave Pf gamet viab -11, L929 necroptosis 0, Arbovirus inh 5, TNF necrop inh 1 and Hep lipid drop 13.
For CCC(C(=O)OC)n1cnc2c(nnn2-c2ccc(C)cc2)c1=O (configuration not stated) the results were Hep lipid drop 4.
`COc1ccc(-c2nc(N3CCOCC3)nc3n[nH]c(N)c23)cc1` gave L929 necroptosis 75*, Arbovirus inh 3, TNF necrop inh -6, Hep lipid drop 19 and zVAD death conf 43.
`Cc1ccc(NC(=O)COc2ccc(-c3nnco3)cc2)cc1S(=O)(=O)N1CCOCC1` gave Pf gamet viab -7, L929 necroptosis 78*, Arbovirus inh 3, TNF necrop inh 0, Hep lipid drop -10 and zVAD death conf 2.
For C/C(CC(=O)Nc1ccc(Cl)c(Cl)c1)=N\NC(=O)Cc1ccccc1 the results were Pf gamet viab 14, L929 necroptosis 0, Arbovirus inh 1, TNF necrop inh 3 and Hep lipid drop -3.
COc1ccc2c(c1)c(CC(=O)NCc1cc([N+](=O)[O-])ccc1O)c(C)n2C(=O)c1ccc(Cl)cc1 was read as Hep lipid drop 6.
For O=C(Nc1ccc(Cl)c(Cl)c1)N1N=CCC1c1ccccc1 (configuration not stated) the results were Pf gamet viab -8, L929 necroptosis 79*, Arbovirus inh -25, TNF necrop inh 97*, Hep lipid drop -6 and zVAD death conf 11.
CC1CCCC(C)N1C(=O)COC(=O)c1nn(C)c(=O)c2ccccc12 (configuration not stated) was read as Hep lipid drop 18.
For COc1cccc(NC(=O)Nc2ccc(C(C)(C)C)cc2)c1 the results were Pf gamet viab -36, L929 necroptosis 79*, Arbovirus inh -24, TNF necrop inh 2, Hep lipid drop 3 and zVAD death conf 8.
`O=C(Nc1ccc(F)cc1)Nc1ccc(Cl)cn1` gave Pf gamet viab 10, L929 necroptosis 76*, Arbovirus inh -14, TNF necrop inh 13, Hep lipid drop 6 and zVAD death conf 23.
For O=C(Nc1ccc(F)c(Cl)c1)Nc1ccc(Cl)cn1 the results were Pf gamet viab 9, L929 necroptosis 17, Arbovirus inh -10, TNF necrop inh 1 and Hep lipid drop 8.
COC(=O)c1ccc(NC(=O)c2cccc(C)c2[N+](=O)[O-])cc1 was read as Pf gamet viab 8, L929 necroptosis 85*, Arbovirus inh 2, TNF necrop inh 4, Hep lipid drop 4 and zVAD death conf 3.
For Cc1cccc(NC(=O)CSc2nc3ccccc3nc2N2CCCCC2)c1 the results were Hep lipid drop 31.
For Cn1nc(N)c2c(-c3ccc(Cl)cc3)c(C#N)c(N)nc21 the results were Pf gamet viab -2, L929 necroptosis 81*, Arbovirus inh -2, TNF necrop inh 2, Hep lipid drop -4 and zVAD death conf 37.
NS(=O)(=O)c1ccc(N/C=C\C(=O)c2ccc(F)cc2)cc1 was read as Pf gamet viab -1, L929 necroptosis 1, Arbovirus inh 5, TNF necrop inh -2 and Hep lipid drop 12.
Screening O=C(Nc1ccc(F)cc1)Nc1ccccc1F returned Pf gamet viab 2, L929 necroptosis 1, Arbovirus inh 4, TNF necrop inh 0 and Hep lipid drop -21.
For COc1cc(NC(=O)c2cccs2)ccc1NC(=O)c1cc2ccccc2o1 the results were Pf gamet viab -11, L929 necroptosis 78*, Arbovirus inh -19, TNF necrop inh 1, Hep lipid drop -18 and zVAD death conf 1.
Screening Cc1ccc(C2CC(=O)NC(SCC(=O)Nc3nccs3)=C2C#N)cc1 (configuration not stated) returned Pf gamet viab -4, L929 necroptosis 96*, Arbovirus inh -2, TNF necrop inh 92*, Hep lipid drop 14 and zVAD death conf 85*.
Screening CC1=CC(=O)C(C(C)C)=C/C1=N\OC(=O)c1cccc2nc(C)oc12 returned Pf gamet viab 6, L929 necroptosis 87*, Arbovirus inh 6, TNF necrop inh -2, Hep lipid drop 4 and zVAD death conf 4.
Screening COc1ccc(CCC(=O)OCC(=O)Nc2ccccc2)cc1 returned Hep lipid drop 9.
For O=C(Nc1nccs1)c1ccc(S(=O)(=O)N2CCOCC2)cc1 the results were Pf gamet viab 16, L929 necroptosis 82*, Arbovirus inh -4, TNF necrop inh 44, Hep lipid drop 0 and zVAD death conf 68*.
Screening c1cc(Nc2ncnc3sc4c(c23)CCC4)ccn1 returned Pf gamet viab -20, L929 necroptosis 0, Arbovirus inh 0, TNF necrop inh -1 and Hep lipid drop 1.
Screening Cc1cc(C(=O)Cn2nc(C(=O)O)c3ccccc3c2=O)c(C)n1CCc1ccc(Cl)cc1 returned Pf gamet viab 19, L929 necroptosis 78*, Arbovirus inh 12, TNF necrop inh -4, Hep lipid drop -14 and zVAD death conf 8.
Screening CN(C)C=Nc1ncc2c3ccccc3n(CCN(C)C)c2c1C#N returned L929 necroptosis 91*, Arbovirus inh -12, TNF necrop inh 1 and zVAD death conf 39.
Screening Cc1ccc(NC(=S)NC2CCSc3ccccc32)cc1C (configuration not stated) returned Hep lipid drop -3.
